The results in this text go back to ChEMBL document CHEMBL1122263, “Resolution and absolute configuration of an ergoline-related dopamine agonist, trans-4,4a,5,6,7,8,8a,9-Octahydro-5-propyl-1H(or 2H)-pyrazolo[3,4-g]quinoline” (J Med Chem, 1983).

Several values for one entry are separate records, joined by “and”; a condition that tells them apart may be missing. Equal values may be shown once.

Assay [1] relates to Rattus norvegicus. Kind of assay: Hypotensive activity when administered iv in pentobarbital-anesthetized, spontaneously hypertensive rats, at a dose 1 ug/Kg. In kind it is functional. The method in brief: (§1)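 Spontaneously hypertensive rats under pentobarbital anesthesia, arterial BP recorded. Dosing iv, ip or intragastric at 1–1000 μg/kg. Value is maximum % change in BP, taken immediately after iv or within 30 min after ip/ig dosing. Mean ± SE of four rats.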

The subject of assay [2] is Rattus norvegicus. The experiment in a line: Effect (% reduction) on serum levels in reserpinized male rats at a dose, 0.03 umol/kg. In kind it is functional. The method in brief: (§2)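 Prolactin assay in reserpinized male rats, run by standard methods. Doses given orally; value is % reduction of serum prolactin versus control. Significance set at p < 0.05.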
In assay [3] the test system is Rattus norvegicus. Kind of assay: Effect (% reduction) on serum levels in reserpinized male rats at a dose, 0.17 umol/kg. The assay is classed as functional. The method in brief:
as §2

For assay [4], the system named is Rattus norvegicus. Kind of assay: Hypotensive activity when administered iv in pentobarbital-anesthetized, spontaneously hypertensive rats, at a dose 0.1 ug/kg. In kind it is functional.
Assay [5] deals with Rattus norvegicus. The experiment in a line: Effect (% reduction) on serum levels in reserpinized male rats at a dose, 0.3 umol/kg. In kind it is functional. The method, boiled down: as §2
Assay [6] relates to Rattus norvegicus. Kind of assay: Hypotensive activity when administered iv in pentobarbital-anesthetized, spontaneously hypertensive rats, at a dose 100 ug/Kg. The assay is classed as functional. The method, boiled down:
as §1

In assay [7] the test system is Rattus norvegicus. The experiment in a line: Effect on Turning behavior in male rats with unilateral 6-hydroxydopamine-induced lesions of the nigrostriatal tract at 500 ug/kg ip. In kind it is functional. The method in brief:
(§3)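 Rats carrying unilateral 6-hydroxydopamine lesions of the nigrostriatal tract, six per group, dosed ip. Contralateral turning recorded as: % of rats making at least one turn/min for 15 min; average turns in the first 15 min after turning began; turns in the first hour; and duration of turning in hours.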

Assay [8] deals with Rattus norvegicus. The experiment in a line: Hypotensive activity when administered iv in pentobarbital-anesthetized, spontaneously hypertensive rats, at a dose 10 ug/Kg. The assay is classed as functional. The method in brief:
as §1

The test system of assay [9] is Rattus norvegicus. The experiment in a line: Effect (% reduction) on serum levels in reserpinized male rats at a dose,0.017 umol/kg. The assay is classed as functional. The method, boiled down: as §2
Assay [10] is filed under the species Rattus norvegicus. The experiment in a line: Effect of lordotic behavior of rats preinjection lordosis-to-mount ratio. In kind it is functional. The method in brief: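 Chronically ovariectomized Long-Evans hooded rats primed with 100 μg estrone sc in sesame oil 48 h before testing. Lordosis-to-mount ratio scored over 15 mounts by a sexually active male before injection. Drug given sc at 25 μg/kg in 1 mM ascorbic acid/1 mM acetic acid; retested 90 min later. N = 20; X ± SE.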

In assay [11] the test system is Rattus norvegicus. The experiment in a line: Effect on turning behavior in male rats with unilateral 6-OH-Dopamine-induced lesions of the nigrostriatal tract at 100 ug/kg i.p. In kind it is functional. The method in brief: as §3
The subject of assay [12] is Rattus norvegicus. Kind of assay: Hypotensive activity when administered iv in pentobarbital-anesthetized, spontaneously hypertensive rats, at a dose 1000 ug/Kg. In kind it is functional. The method, boiled down: as §1
Assay [13] has as its system Rattus norvegicus. The experiment in a line: Effect of iv injection on arterial blood pressure in the anesthetized, spontaneously hypertensive rat at a dose 10 ug/kg.
Assay [14] relates to Rattus norvegicus. The experiment in a line: Hypotensive activity when administered iv in pentobarbital-anesthetized, spontaneously hypertensive rats, at a dose 1000 ug/kg. In kind it is functional. The method, boiled down:
as §1

Assay [15] deals with Rattus norvegicus. The experiment in a line: Hypotensive activity when administered iv in pentobarbital-anesthetized, spontaneously hypertensive rats, at a dose 10 ug/kg. The assay is classed as functional. The method in brief:
as §1

The subject of assay [16] is Rattus norvegicus. Kind of assay: Hypotensive activity when administered ig in pentobarbital-anesthetized, spontaneously hypertensive rats, at a dose 100 ug/kg. The assay is classed as functional. The method in brief: as §1
Assay [17] relates to Rattus norvegicus. The experiment in a line: Hypotensive activity when administered ip in pentobarbital-anesthetized, spontaneously hypertensive rats, at a dose 10 ug/kg. The assay is classed as functional. The method, boiled down:
as §1

Assay [18] concerns Canis familiaris. Kind of assay: Effect of iv injection on arterial blood pressure in the anesthetized, normotensive dog at a dose 1000 ug/kg. The assay is classed as functional, Canis lupus familiaris.
Assay [19] concerns Rattus norvegicus. The experiment in a line: Hypotensive activity when administered ig in pentobarbital-anesthetized, spontaneously hypertensive rats, at a dose 1000 ug/kg. In kind it is functional. The method, boiled down: as §1
Assay [20] has as its system Felis catus. Kind of assay: Effect of iv injection on arterial blood pressure in the anesthetized, normotensive cat at a dose 100 ug/kg. In kind it is functional.
Assay [21] concerns Rattus norvegicus. Kind of assay: Effect of iv injection on arterial blood pressure in the anesthetized, spontaneously hypertensive rat at a dose 1 ug/kg.
For assay [22], the system named is Rattus norvegicus. The experiment in a line: Hypotensive activity when administered ig in pentobarbital-anesthetized, spontaneously hypertensive rats, at a dose 10 ug/kg. The assay is classed as functional. The method in brief:
as §1

In assay [23] the test system is Felis catus. The experiment in a line: Effect of iv injection on arterial blood pressure in the anesthetized, normotensive cat at a dose 10 ug/kg. In kind it is functional.
The test system of assay [24] is Rattus norvegicus. Kind of assay: Hypotensive activity when administered ip in pentobarbital-anesthetized, spontaneously hypertensive rats, at a dose 1000 ug/kg. The assay is classed as functional. The method, boiled down: as §1
For assay [25], the system named is Canis familiaris. The experiment in a line: Effect of iv injection on arterial blood pressure in the anesthetized, normotensive dog at a dose 10 ug/kg. In kind it is functional, Canis lupus familiaris.
Assay [26] has as its system Canis familiaris. Kind of assay: Effect of iv injection on arterial blood pressure in the anesthetized, normotensive dog at a dose 1 ug/kg. In kind it is functional, Canis lupus familiaris.
Assay [27] has as its system Rattus norvegicus. Kind of assay: Effect of iv injection on arterial blood pressure in the anesthetized, spontaneously hypertensive rat at a dose 1000 ug/kg.
Assay [28] has as its system Rattus norvegicus. Kind of assay: Hypotensive activity when administered ip in pentobarbital-anesthetized, spontaneously hypertensive rats, at a dose 100 ug/kg. The assay is classed as functional. The method, boiled down: as §1
The subject of assay [29] is Rattus norvegicus. Kind of assay: Effect of iv injection on arterial blood pressure in the anesthetized, spontaneously hypertensive rat at a dose 100 ug/kg.
Assay [30] has as its system Rattus norvegicus. Kind of assay: Hypotensive activity when administered iv in pentobarbital-anesthetized, spontaneously hypertensive rats, at a dose 1 ug/kg. The assay is classed as functional. The method in brief:
as §1

Assay [31] concerns Rattus norvegicus. Kind of assay: Hypotensive activity when administered iv in pentobarbital-anesthetized, spontaneously hypertensive rats, at a dose 100 ug/kg. In kind it is functional. The method in brief: as §1
For assay [32], the system named is Canis familiaris. Kind of assay: Effect of iv injection on arterial blood pressure in the anesthetized, normotensive dog at a dose 100 ug/kg. In kind it is functional, Canis lupus familiaris.

With `CCCN1CCC[C@@H]2Cc3n[nH]cc3CC21` (single isomer, unassigned; (-)), the BP change in the assay with Rattus norvegicus [1] is listed as -14.3%; in the assay on Rattus norvegicus [4], -7.7%; with Rattus norvegicus [6] it was -38.6%; with Rattus norvegicus [8] it was -25.2%. Moreover, the Reduction was found to be 38% in the assay on Rattus norvegicus [2], 73% in the assay on Rattus norvegicus [3], 88% in the assay on Rattus norvegicus [5] and 26% in the assay with Rattus norvegicus [9]. For the same compound, the Activity in the assay with Rattus norvegicus [7] was found to be 100%.

Turning to `CN1CCc2cccc3c2[C@H]1Cc1ccc(O)c(O)c1-3` [APOMORPHINE], the Activity in the assay on Rattus norvegicus [7] amounted to 100%.

Take `CCCN1CCC[C@@H]2Cc3n[nH]cc3CC21` (single isomer, unassigned; (+)): in the assay listed under Rattus norvegicus [10], the L/M ratio came to 0.12. For the same compound, the BP change with Rattus norvegicus [1] is -5.1%; in the assay with Rattus norvegicus [4], -8.5%; in the assay on Rattus norvegicus [6], -4.6%; in the assay with Rattus norvegicus [8], -5%; with Rattus norvegicus [12], -6.4%. Besides, the Activity with Rattus norvegicus [11] was 0% and 0; in the assay with Rattus norvegicus [7], 0%.

`CCCN1CCC[C@@H]2Cc3n[nH]cc3CC21` (mixture of isomers): the BP change with Rattus norvegicus [13] is given as -22%; in the assay on Rattus norvegicus [14], -52.2%; in the assay on Rattus norvegicus [15], -22.4%; with Rattus norvegicus [16], -27.6%; in the assay with Rattus norvegicus [17], -6.1%; with Canis familiaris [18], -46%. The BP change was -50.7% with Rattus norvegicus [19]; -45% in the assay on Felis catus [20]; -13% with Rattus norvegicus [21]; -5.4% in the assay with Rattus norvegicus [22]; -23% in the assay on Felis catus [23]; -45.7% in the assay with Rattus norvegicus [24]. Besides, the BP change in the assay on Canis familiaris [25] was -34%; in the assay on Canis familiaris [26], -15%; in the assay with Rattus norvegicus [27] it was -52%; with Rattus norvegicus [28], -40.5%; in the assay with Rattus norvegicus [29] it was -32%; in the assay on Rattus norvegicus [30], -12.7%. For the same compound, the BP change with Rattus norvegicus [31] is listed as -32%; in the assay on Canis familiaris [32], -45%. In addition, the Reduction stood at 20% with Rattus norvegicus [2], 65% in the assay with Rattus norvegicus [3], 76% in the assay with Rattus norvegicus [5] and 19% in the assay with Rattus norvegicus [9].
